Measured values: ChEMBL document CHEMBL2062453, “Lead optimization through VLAK protocol: new annelated pyrrolo-pyrimidine derivatives as antitumor agents” (2012)

Assays:
Format in all cases: functional
CCRF-CEM = assay: Cytotoxicity against human CCRF-CEM cells assessed as cell growth at 10 uM after 48 hrs by SRB assay relative to control; conditions: read-out: Activity
In short: (§1)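 NCI primary screen of about 60 human tumour lines. Cells inoculated and preincubated, then a single test concentration added and cultures incubated 48 h. Result given as percent growth (G%) of treated versus untreated control cells.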

K562 = assay: Cytotoxicity against human K562 cells assessed as cell growth at 10 uM after 48 hrs by SRB assay relative to control; conditions: K562, 48 h, read-out: Activity; in short: as §1
MOLT-4 = assay: Cytotoxicity against human MOLT4 cells assessed as cell growth at 10 uM after 48 hrs by SRB assay relative to control; conditions: MOLT-4, 48 h, read-out: Activity
SR = assay: Cytotoxicity against human SR cells assessed as cell growth at 10 uM after 48 hrs by SRB assay relative to control; conditions: read-out: Activity
In short: (§2)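 NCI single-dose primary screen across about 60 human tumour lines. Each line was inoculated and preincubated on microtiter plates, then exposed to one concentration of agent for 48 h. Growth is reported as percent growth (G%) of treated cells versus untreated control cells.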

NCI-H226 = assay: Cytotoxicity against human NCI-H226 cells assessed as cell growth at 10 uM after 48 hrs by SRB assay relative to control; conditions: NCI-H226, 48 h, read-out: Activity
NCI-H322M = assay: Cytotoxicity against human NCI-H322M cells assessed as cell growth at 10 uM after 48 hrs by SRB assay relative to control; conditions: read-out: Activity
NCI-H522 = assay: Cytotoxicity against human NCI-H522 cells assessed as cell growth at 10 uM after 48 hrs by SRB assay relative to control; conditions: NCI-H522, 48 h, read-out: Activity
HT-29 = assay: Cytotoxicity against human HT-29 cells assessed as cell growth at 10 uM after 48 hrs by SRB assay relative to control; conditions: HT-29, 48 h, read-out: Activity; in short: as §1
KM12 = assay: Cytotoxicity against human KM12 cells assessed as cell growth at 10 uM after 48 hrs by SRB assay relative to control; conditions: KM12, 48 h, read-out: Activity; in short: as §1
SF-295 = assay: Cytotoxicity against human SF295 cells assessed as cell growth at 10 uM after 48 hrs by SRB assay relative to control; conditions: SF-295, 48 h, read-out: Activity
SF-539 = assay: Cytotoxicity against human SF539 cells assessed as cell growth at 10 uM after 48 hrs by SRB assay relative to control; conditions: SF-539, 48 h, read-out: Activity
SNB-19 = assay: Cytotoxicity against human SNB19 cells assessed as cell growth at 10 uM after 48 hrs by SRB assay relative to control; conditions: SNB-19, 48 h, read-out: Activity
U-251 = assay: Cytotoxicity against human U251 cells assessed as cell growth at 10 uM after 48 hrs by SRB assay relative to control; conditions: U-251, 48 h, read-out: Activity; in short: as §2
LOX IMVI = assay: Cytotoxicity against human LOXIMVI cells assessed as cell growth at 10 uM after 48 hrs by SRB assay relative to control; conditions: read-out: Activity; in short: as §1
M14 = assay: Cytotoxicity against human M14 cells assessed as cell growth at 10 uM after 48 hrs by SRB assay relative to control; conditions: M14, 48 h, read-out: Activity; in short: as §1
SK-MEL-5 = assay: Cytotoxicity against human SK-MEL-5 cells assessed as cell growth at 10 uM after 48 hrs by SRB assay relative to control; conditions: SK-MEL-5, 48 h, read-out: Activity
IGROV-1 = assay: Cytotoxicity against human IGROV1 cells assessed as cell growth at 10 uM after 48 hrs by SRB assay relative to control; conditions: IGROV-1, 48 h, read-out: Activity; in short: as §1
OVCAR-5 = assay: Cytotoxicity against human OVCAR5 cells assessed as cell growth at 10 uM after 48 hrs by SRB assay relative to control; conditions: OVCAR-5, 48 h, read-out: Activity
SK-OV-3 = assay: Cytotoxicity against human SKOV3 cells assessed as cell growth at 10 uM after 48 hrs by SRB assay relative to control; conditions: SK-OV-3, 48 h, read-out: Activity
786-0 = assay: Cytotoxicity against human 786-0 cells assessed as cell growth at 10 uM after 48 hrs by SRB assay relative to control; conditions: 786-0, 48 h, read-out: Activity; in short: as §1
A498 = assay: Cytotoxicity against human A498 cells assessed as cell growth at 10 uM after 48 hrs by SRB assay relative to control; conditions: A498, 48 h, read-out: Activity; in short: as §1
CAKI-1 = assay: Cytotoxicity against human Caki1 cells assessed as cell growth at 10 uM after 48 hrs by SRB assay relative to control; conditions: CAKI-1, 48 h, read-out: Activity; in short: as §1
SN12C = assay: Cytotoxicity against human SN12C cells assessed as cell growth at 10 uM after 48 hrs by SRB assay relative to control; conditions: read-out: Activity
UO-31 = assay: Cytotoxicity against human UO31 cells assessed as cell growth at 10 uM after 48 hrs by SRB assay relative to control; conditions: UO-31, 48 h, read-out: Activity; in short: as §2
DU-145 = assay: Cytotoxicity against human DU145 cells assessed as cell growth at 10 uM after 48 hrs by SRB assay relative to control; conditions: DU-145, 48 h, read-out: Activity; in short: as §1
Hs-578T = assay: Cytotoxicity against human Hs578T cells assessed as cell growth at 10 uM after 48 hrs by SRB assay relative to control; conditions: read-out: Activity; in short: as §1
MDA-MB-468 = assay: Cytotoxicity against human MDA-MB-468 cells assessed as cell growth at 10 uM after 48 hrs by SRB assay relative to control; conditions: MDA-MB-468, 48 h, read-out: Activity

SMILES | growth at 10 µM (CCRF-CEM) | growth at 10 µM (K562) | growth at 10 µM (MOLT-4) | growth at 10 µM (NCI-H226) | growth at 10 µM (NCI-H322M) | growth at 10 µM (NCI-H522) | growth at 10 µM (HT-29) | growth at 10 µM (KM12) | growth at 10 µM (SF-295) | growth at 10 µM (SF-539) | growth at 10 µM (SNB-19) | growth at 10 µM (U-251) | growth at 10 µM (LOX IMVI) | growth at 10 µM (M14) | growth at 10 µM (SK-MEL-5) | growth at 10 µM (IGROV-1) | growth at 10 µM (OVCAR-5) | growth at 10 µM (SK-OV-3) | growth at 10 µM (786-0) | growth at 10 µM (A498) | other results
CCOC(=O)CCCn1c2c(c(C)c1-c1ccccc1)C1=NC(=O)CN1C(SC)=N2 | 71% | 90% | 77% | 110% | 108% | 92% | 103% | 96% | 98% | 84% | 106% | 102% | 93% | 107% | 78% | 105% | 111% | 123% | 100% | 118% | growth at 10 µM (SR): 94%; growth at 10 µM (CAKI-1): 100%; growth at 10 µM (SN12C): 127%; growth at 10 µM (UO-31): 85%; growth at 10 µM (DU-145): 109%; growth at 10 µM (Hs-578T): 112%; growth at 10 µM (MDA-MB-468): 87%
CSC1=Nc2c(c(C)c(-c3ccccc3)n2CCCC(=O)O)C2=NC(=O)CN12 | 102% | 99% | 87% | 107% | 131% | 84% | 97% | 100% | 105% | 92% | 104% | 90% | 77% | 104% | 97% | 88% | 98% | 114% | 102% | 109% | growth at 10 µM (CAKI-1): 70%; growth at 10 µM (SN12C): 105%; growth at 10 µM (UO-31): 82%; growth at 10 µM (DU-145): 116%; growth at 10 µM (Hs-578T): 106%; growth at 10 µM (MDA-MB-468): 90%
CSC1=Nc2c(c(C)c(-c3ccccc3)n2CCCN2CCN(C)CC2)C2=NC(=O)CN12 | 86% | 93% | 79% | 76% | 97% | 85% | 98% | 99% | 110% | 86% | 96% | 101% | 93% | 100% | 91% | 92% | 99% | 96% | 98% | 93% | growth at 10 µM (SR): 70%; growth at 10 µM (CAKI-1): 92%; growth at 10 µM (SN12C): 96%; growth at 10 µM (UO-31): 78%; growth at 10 µM (DU-145): 101%; growth at 10 µM (Hs-578T): 75%; growth at 10 µM (MDA-MB-468): 79%
COC(=O)C(Cc1cnc[nH]1)NC(=O)CCCn1c(C)c(C)c2c1N=C(SC)N1CC(=O)N=C21 (stereo not drawn) | 105% | 97% | 98% | 111% | 105% | 90% | 96% | 106% | 112% | 91% | 94% | 96% | 92% | 106% | 98% | 95% | 106% | 125% | 104% | 101% | growth at 10 µM (SR): 118%; growth at 10 µM (CAKI-1): 102%; growth at 10 µM (SN12C): 107%; growth at 10 µM (UO-31): 96%; growth at 10 µM (DU-145): 113%; growth at 10 µM (Hs-578T): 107%; growth at 10 µM (MDA-MB-468): 96%
CSC1=Nc2c(c(C)c(C)n2CCCC(=O)O)C2=NC(=O)CN12 | 105% | 93% | 103% | 110% | 112% | 94% | 108% | 112% | 122% | 86% | 107% | 107% | 93% | 110% | 101% | 101% | 117% | 113% | 109% | 86% | growth at 10 µM (SR): 122%; growth at 10 µM (CAKI-1): 112%; growth at 10 µM (SN12C): 115%; growth at 10 µM (UO-31): 88%; growth at 10 µM (DU-145): 118%; growth at 10 µM (Hs-578T): 114%; growth at 10 µM (MDA-MB-468): 97%
CSC1=Nc2c(c(C)c(C)n2CCCC(=O)NCCc2cnc[nH]2)C2=NC(=O)CN12 | 104% | 100% | 97% | 106% | 111% | 83% | 95% | 171% | 106% | 97% | 102% | 101% | 102% | 102% | 101% | 94% | 116% | 127% | 110% | 107% | growth at 10 µM (SR): 126%; growth at 10 µM (CAKI-1): 111%; growth at 10 µM (SN12C): 100%; growth at 10 µM (UO-31): 85%; growth at 10 µM (DU-145): 149%; growth at 10 µM (Hs-578T): 117%; growth at 10 µM (MDA-MB-468): 89%
CCOC(=O)CCCn1c(C)c(C)c2c1N=C(SC)N1CC(=O)N=C21 | 100% | 94% | 98% | 113% | 111% | 97% | 109% | 154% | 113% | 95% | 108% | 105% | 101% | 106% | 100% | 98% | 125% | 127% | 113% | 115% | growth at 10 µM (SR): 119%; growth at 10 µM (CAKI-1): 108%; growth at 10 µM (SN12C): 110%; growth at 10 µM (UO-31): 81%; growth at 10 µM (DU-145): 149%; growth at 10 µM (Hs-578T): 120%; growth at 10 µM (MDA-MB-468): 55%
